The source made the active and inactive calls. No cut-off for these calls is given here.
Legend:
PC-9 = assay: Antiproliferative activity against human PC9 cells harboring EGFR exon 19 deletion mutant after 72 hrs by MTS assay; type: functional, cell-based; details: PC-9, 72 h
Procedure, shortened: (§1)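 NCI-H460, PC9 or NCI-H1975 cells were grown in RPMI 1640 with 10% FBS at 37 °C and 5% CO2, and used at passages 3–5 from thawing. Exponentially growing cells were seeded at 7000 cells/well. After 24 h the medium was replaced with medium containing a 3-fold serial dilution of compound in DMSO, and cells were incubated 72 h at 37 °C. MTS was added for 2 h and A490 read. Samples were run in triplicate and repeated at least three times.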

NCI-H1975 [1] = assay: Antiproliferative activity against human NCI-H1975 cells harboring EGFR L858R/T790M double mutant after 72 hrs by MTS assay; type: functional, cell-based; details: NCI-H1975, 72 h; procedure, shortened: as §1
[2] = Solubility of the compound in PBS at pH 7.4; type: physicochemical
BEAS-2B = assay: Antiproliferative activity against human BEAS2B cells after 72 hrs by MTS assay; type: cell-based
NCI-H460 = assay: Antiproliferative activity against human NCI-H460 cells after 72 hrs by MTS assay; type: functional, cell-based; details: NCI-H460, 72 h; procedure, shortened: as §1
[3] = system: Epidermal growth factor receptor (Homo sapiens), P00533 [UNDEFINED MUTATION]; assay: Inhibition of EGFR exon 19 deletion mutant in human PC9 cells assessed as inhibition of ERK phosphorylation at P-p44/42 residue up to 1000 nmol/L after 6 hrs by Western blot analysis; type: cell-based
Chain of Epidermal growth factor receptor (Homo sapiens), P00533 [UNDEFINED MUTATION] (P00533 whole entry, looked up, stated change not applied): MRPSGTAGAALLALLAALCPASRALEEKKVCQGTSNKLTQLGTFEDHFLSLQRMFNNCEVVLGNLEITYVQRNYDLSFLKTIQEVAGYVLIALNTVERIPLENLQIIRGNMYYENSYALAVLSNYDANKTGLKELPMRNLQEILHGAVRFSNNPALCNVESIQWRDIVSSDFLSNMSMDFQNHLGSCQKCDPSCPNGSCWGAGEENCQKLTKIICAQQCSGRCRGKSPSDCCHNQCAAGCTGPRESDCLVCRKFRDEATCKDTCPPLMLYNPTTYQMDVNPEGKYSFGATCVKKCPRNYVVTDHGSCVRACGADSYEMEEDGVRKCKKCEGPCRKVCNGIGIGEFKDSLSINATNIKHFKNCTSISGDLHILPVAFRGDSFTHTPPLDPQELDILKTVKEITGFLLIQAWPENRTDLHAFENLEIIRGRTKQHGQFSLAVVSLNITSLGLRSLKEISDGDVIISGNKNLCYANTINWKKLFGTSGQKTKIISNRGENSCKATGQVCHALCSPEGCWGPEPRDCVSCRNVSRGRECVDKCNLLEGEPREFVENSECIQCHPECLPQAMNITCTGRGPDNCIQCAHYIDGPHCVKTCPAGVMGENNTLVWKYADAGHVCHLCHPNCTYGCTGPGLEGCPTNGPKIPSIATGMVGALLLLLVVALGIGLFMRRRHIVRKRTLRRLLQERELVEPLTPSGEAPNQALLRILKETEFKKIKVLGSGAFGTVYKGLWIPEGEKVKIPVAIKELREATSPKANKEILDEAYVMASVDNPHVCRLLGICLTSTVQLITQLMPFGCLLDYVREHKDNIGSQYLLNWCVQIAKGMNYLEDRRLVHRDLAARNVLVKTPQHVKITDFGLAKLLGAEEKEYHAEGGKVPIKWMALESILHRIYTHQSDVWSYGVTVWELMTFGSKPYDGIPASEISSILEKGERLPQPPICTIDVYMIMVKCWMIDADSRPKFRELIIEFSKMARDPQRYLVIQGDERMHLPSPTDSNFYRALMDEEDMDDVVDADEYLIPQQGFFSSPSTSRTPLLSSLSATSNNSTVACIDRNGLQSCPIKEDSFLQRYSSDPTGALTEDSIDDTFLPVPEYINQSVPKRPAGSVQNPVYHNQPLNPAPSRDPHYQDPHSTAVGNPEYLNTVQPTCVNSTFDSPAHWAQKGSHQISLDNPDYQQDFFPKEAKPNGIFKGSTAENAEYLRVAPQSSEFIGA
Procedure, shortened: (§2)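 The buffer was supplemented with protease inhibitor cocktail, 40 mmol/L sodium fluoride and 1 mmol/L sodium orthovanadate. Protein was quantified by BCA before immunoblotting.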

Homo sapiens = species on record: Homo sapiens; assay: Selectivity index, ratio of IC50 for wild type EGFR (unknown origin) to IC50 for EGFR L858R/T790M double mutant (unknown origin)
[4] = system: Epidermal growth factor receptor (Homo sapiens), P00533 [UNDEFINED MUTATION]; assay: Inhibition of EGFR exon 19 deletion mutant phosphorylation at Y1086 residue in human PC9 cells up to 1000 nmol/L after 6 hrs by Western blot analysis; type: cell-based; procedure, shortened: as §2
[5] = system: Epidermal growth factor receptor (Homo sapiens), P00533 [L858R,T790M]; assay: Inhibition of EGFR L858R/T790M mutant phosphorylation at Y1086 residue in human H1975 cells up to 1000 nmol/L after 6 hrs by Western blot analysis; type: cell-based; procedure, shortened: as §2
Chain of Epidermal growth factor receptor (Homo sapiens), P00533 [L858R,T790M] (P00533 whole entry T790M/L858R, looked up): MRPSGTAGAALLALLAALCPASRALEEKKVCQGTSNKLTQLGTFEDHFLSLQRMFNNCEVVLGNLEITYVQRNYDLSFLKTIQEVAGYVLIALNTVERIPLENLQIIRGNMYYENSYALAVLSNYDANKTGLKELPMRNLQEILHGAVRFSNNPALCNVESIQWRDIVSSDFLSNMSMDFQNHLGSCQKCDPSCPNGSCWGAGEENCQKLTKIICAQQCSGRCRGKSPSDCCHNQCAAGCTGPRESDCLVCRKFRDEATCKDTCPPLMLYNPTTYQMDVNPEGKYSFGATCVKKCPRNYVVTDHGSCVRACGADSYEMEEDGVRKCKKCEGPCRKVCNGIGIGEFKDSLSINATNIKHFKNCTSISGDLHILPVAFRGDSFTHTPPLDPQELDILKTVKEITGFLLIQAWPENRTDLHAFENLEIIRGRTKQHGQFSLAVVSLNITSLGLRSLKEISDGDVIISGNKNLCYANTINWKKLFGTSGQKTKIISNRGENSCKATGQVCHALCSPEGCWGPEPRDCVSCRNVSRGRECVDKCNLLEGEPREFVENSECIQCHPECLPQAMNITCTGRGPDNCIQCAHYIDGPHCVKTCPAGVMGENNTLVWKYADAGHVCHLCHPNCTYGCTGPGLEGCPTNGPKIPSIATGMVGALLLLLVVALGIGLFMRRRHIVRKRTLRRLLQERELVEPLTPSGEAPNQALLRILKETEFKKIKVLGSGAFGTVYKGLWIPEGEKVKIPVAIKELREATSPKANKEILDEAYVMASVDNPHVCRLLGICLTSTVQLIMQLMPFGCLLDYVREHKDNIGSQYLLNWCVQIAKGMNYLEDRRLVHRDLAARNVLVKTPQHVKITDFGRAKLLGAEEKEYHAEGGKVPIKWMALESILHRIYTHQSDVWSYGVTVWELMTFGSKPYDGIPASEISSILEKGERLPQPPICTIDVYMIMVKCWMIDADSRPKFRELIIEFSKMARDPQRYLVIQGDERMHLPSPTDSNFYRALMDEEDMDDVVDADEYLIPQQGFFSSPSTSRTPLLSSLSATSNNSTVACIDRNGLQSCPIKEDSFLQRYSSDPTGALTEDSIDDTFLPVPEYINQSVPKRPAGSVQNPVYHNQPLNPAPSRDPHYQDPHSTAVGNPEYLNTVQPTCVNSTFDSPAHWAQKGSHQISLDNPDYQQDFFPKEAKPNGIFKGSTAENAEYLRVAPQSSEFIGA

[6] = target: Epidermal growth factor receptor (Homo sapiens, UniProt P00533, L858R/T790M); assay: Inhibition of EGFR L858R/T790M mutant (unknown origin) using Tyr 4 peptide as substrate in presence of ATP by Z-LYTE kinase assay
Chain of Epidermal growth factor receptor (Homo sapiens, UniProt P00533, L858R/T790M) (P00533 25-1210 T790M/L858R limits assumed): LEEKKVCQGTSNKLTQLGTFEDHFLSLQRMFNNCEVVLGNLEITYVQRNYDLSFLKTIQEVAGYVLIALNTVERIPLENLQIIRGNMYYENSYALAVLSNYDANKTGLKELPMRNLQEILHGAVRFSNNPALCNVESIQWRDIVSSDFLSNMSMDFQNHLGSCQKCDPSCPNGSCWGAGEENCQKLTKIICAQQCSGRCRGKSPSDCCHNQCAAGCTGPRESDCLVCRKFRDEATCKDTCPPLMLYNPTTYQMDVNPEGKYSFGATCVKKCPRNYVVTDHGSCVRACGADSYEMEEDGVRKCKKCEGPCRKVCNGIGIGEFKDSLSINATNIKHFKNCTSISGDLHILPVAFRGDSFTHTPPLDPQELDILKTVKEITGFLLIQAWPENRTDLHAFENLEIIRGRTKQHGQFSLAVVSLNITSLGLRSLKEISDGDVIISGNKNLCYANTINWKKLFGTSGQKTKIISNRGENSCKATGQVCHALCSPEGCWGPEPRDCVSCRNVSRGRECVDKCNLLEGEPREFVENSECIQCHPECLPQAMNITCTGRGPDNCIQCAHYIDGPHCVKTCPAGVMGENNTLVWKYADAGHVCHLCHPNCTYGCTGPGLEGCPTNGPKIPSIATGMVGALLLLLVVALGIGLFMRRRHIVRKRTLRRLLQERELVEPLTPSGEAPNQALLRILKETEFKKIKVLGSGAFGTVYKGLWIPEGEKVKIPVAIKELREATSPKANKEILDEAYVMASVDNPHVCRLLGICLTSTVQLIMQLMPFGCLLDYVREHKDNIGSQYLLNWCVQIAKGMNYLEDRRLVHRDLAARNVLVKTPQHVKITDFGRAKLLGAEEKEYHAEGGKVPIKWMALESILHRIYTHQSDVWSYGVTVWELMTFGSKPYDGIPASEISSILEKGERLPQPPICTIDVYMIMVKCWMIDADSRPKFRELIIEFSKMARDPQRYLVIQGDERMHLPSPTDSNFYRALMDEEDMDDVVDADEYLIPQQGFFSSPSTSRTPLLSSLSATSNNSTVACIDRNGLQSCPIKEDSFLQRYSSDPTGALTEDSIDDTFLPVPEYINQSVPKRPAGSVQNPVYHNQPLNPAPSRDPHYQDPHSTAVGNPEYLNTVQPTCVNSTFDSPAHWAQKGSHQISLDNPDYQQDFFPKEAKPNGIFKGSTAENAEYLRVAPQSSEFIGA

[7] = target: T1, Epidermal growth factor receptor (Homo sapiens, UniProt P00533); assay: Inhibition of wild-type EGFR in human LoVo cells assessed as inhibition of AKT phosphorylation at S473 residue up to 1000 nmol/L after 6 hrs by Western blot analysis; type: cell-based; procedure, shortened: as §2
T1 sequence (P00533 whole entry): as the sequence (P00533 whole entry, looked up, stated change not applied) above

[8] = target: T1, Epidermal growth factor receptor; assay: Inhibition of wild-type EGFR phosphorylation at Y1086 residue in human LoVo cells up to 1000 nmol/L after 6 hrs by Western blot analysis; type: cell-based; procedure, shortened: as §2
Mus musculus = assay: Toxicity in nude mouse assessed as effect on body weight at 5 mg/kg/day, ig administered once daily for 30 days; type: organism-based; details: in vivo, po, 720 h
[9] = system: Epidermal growth factor receptor (Homo sapiens), P00533 [L858R,T790M]; assay: Inhibition of EGFR L858R/T790M mutant in human H1975 cells assessed as inhibition of ERK phosphorylation at P-p44/42 residue up to 1000 nmol/L after 6 hrs by Western blot analysis; type: cell-based; procedure, shortened: as §2
[10] = system: Epidermal growth factor receptor (Homo sapiens), P00533 [L858R,T790M]; assay: Inhibition of EGFR L858R/T790M mutant in human H1975 cells assessed as inhibition of AKT phosphorylation at S473 residue up to 1000 nmol/L after 6 hrs by Western blot analysis; type: cell-based; procedure, shortened: as §2
[11] = system: Epidermal growth factor receptor (Homo sapiens), P00533 [UNDEFINED MUTATION]; assay: Inhibition of EGFR exon 19 deletion mutant in human PC9 cells assessed as inhibition of AKT phosphorylation at S473 residue up to 1000 nmol/L after 6 hrs by Western blot analysis; type: cell-based; procedure, shortened: as §2
[12] = target: T1, Epidermal growth factor receptor; assay: Inhibition of wild-type EGFR (unknown origin) using Tyr 4 peptide as substrate in presence of ATP by Z-LYTE kinase assay
NCI-H1975 [13] = assay: Antitumor activity against human NCI-H1975 cells harboring L858R/T790M mutant xenografted in nude mouse at 5 mg/kg/day, ig administered once daily for 30 days measured every 2 days of dosing; type: functional, organism-based
Procedure, shortened: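 Female nude mice (6–8 weeks) were injected subcutaneously in the right flank with NCI-H1975 cells (1 × 10^6/mouse). Once tumors reached about 150–200 mm3, mice were randomized (n = 10 per group). They were dosed intragastrically at 5 mg/kg/day for 30 consecutive days, or given vehicle DMSO/Cremophor-EL/PBS (1:1:8). Tumor length and width were measured by caliper every two days, and volume = width × width × length/2.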

[14] = target: T1, Epidermal growth factor receptor; assay: Inhibition of wild-type EGFR in human LoVo cells assessed as inhibition of ERK phosphorylation at P-p44/42 residue up to 1000 nmol/L after 6 hrs by Western blot analysis; type: cell-based; procedure, shortened: as §2

Row | Compound | IC50 (PC-9) [µM] | IC50 (NCI-H1975 [1]) [µM] | solubility [2] [mg/mL] | IC50 (NCI-H460) [µM] | inhibition [3] | inhibition [4] | inhibition [5] | IC50 [6] [µM] | inhibition (INH) [7] | inhibition (INH) [8] | inhibition [9] | inhibition [10] | inhibition [11] | IC50 [12] [µM] | inhibition (INH) [14] | IC50 (BEAS-2B) [µM] | Ratio IC50 (Homo sapiens) | Activity (Mus musculus) | Activity (NCI-H1975 [13])
1 | C=CC(=O)Nc1cc(Nc2nccc(-c3cn(C)c4ccccc34)n2)c(OC)cc1N(C)CCN(C)C [OSIMERTINIB] | […] | […] | < 0.1 | 0.416 | – | – | – | – | – | – | – | – | – | – | – | 14.9 | – | – | –
2 | C=CC(=O)Nc1cc(Nc2nccc(-c3cn(C)c4ccccc34)n2)c(OC)cc1N(C)CC[N+](C)(C)[O-] | 0.0161 | 0.0174 | > 10 | 0.611 | Active | Active | Active | 0.0064 | Not Active | Not Active | Active | Active | Active | 0.318 | Not Active | 15.1 | 49.9 | Non-Toxic | Active
3 | C=CC(=O)Nc1cc(Nc2nccc(-c3cn(C)c4ccc(F)cc34)n2)c(OC)cc1N(C)CC[N+](C)(C)[O-] | 0.0262 | 0.0456 | < 0.1 | 0.893 | Active | Active | Active | 0.0102 | Not Active | Not Active | Active | Active | Active | 0.357 | Not Active | 15.7 | 35 | – | –
4 | C=CC(=O)Nc1cc(Nc2nccc(-c3cn(C)c4ccc(F)cc34)n2)c(OC)cc1N(C)CCN(C)C | 0.0081 | 0.0153 | < 0.1 | 0.429 | Active | Active | Active | 0.0049 | Not Active | Not Active | Active | Active | Active | 0.166 | Not Active | 7.9 | 34.3 | – | –

The next lines start with results.

Row | IC50 (PC-9) [µM] | IC50 (NCI-H1975 [1]) [µM] | solubility [2] [mg/mL] | IC50 (NCI-H460) [µM] | inhibition [3] | inhibition [4] | inhibition [5] | IC50 [6] [µM] | inhibition (INH) [7] | inhibition (INH) [8] | inhibition [9] | inhibition [10] | inhibition [11] | IC50 [12] [µM] | inhibition (INH) [14] | Compound | IC50 (BEAS-2B) [µM] | Ratio IC50 (Homo sapiens) | Activity (Mus musculus) | Activity (NCI-H1975 [13])
5 | 0.0467 | 0.0899 | > 10 | 1.14 | Active | Active | Active | 0.0178 | Not Active | Not Active | Active | Active | Active | 0.595 | Not Active | C=CC(=O)Nc1cc(Nc2nccc(-c3cn(C)c4c(F)cccc34)n2)c(OC)cc1N(C)CC[N+](C)(C)[O-] | 28.4 | 33.4 | – | –
6 | 0.0205 | 0.0329 | < 0.1 | 0.875 | Active | Active | Active | 0.006 | Not Active | Not Active | Active | Active | Active | 0.175 | Not Active | C=CC(=O)Nc1cc(Nc2nccc(-c3cn(C)c4c(F)cccc34)n2)c(OC)cc1N(C)CCN(C)C | 15.6 | 29.2 | – | –

Source: ChEMBL document CHEMBL4043110 (Bioorg Med Chem, 2017)
